From PMC9052940 (RSC Advances, 2020)
Read-outs that look alike come from different tables or passages of the source.

Columns and labels:
[1] = cited from earlier work
[2] = PIT-slope characterization; type: physicochemical; details: molar fraction; added to 3%C10E4/n-octane/10^−2 M NaClaq
Summary of the method: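 Increasing amounts of test surfactant added to a reference system of 3% C10E4/n-octane/aqueous NaCl. The shift in phase inversion temperature was recorded against concentration and against molar fraction, x = moles added/(moles C10E4 + moles added). Pure n-alkyl-β-D-glucosides and maltosides served as linear references. Average error below 10%.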

[3] = calculated from NMR experiments in D2O solutions; cited from earlier work
[4] = 3%C10E4/n-octane/10^−2 M NaClaq; cited from earlier work
[5] = parameter of the normalized HLD; cited from earlier work
[6] = a = turbid solutions close and above CMC

SMILES	CMC [1, 6] [mmol/L]	γCMC [1, 6] [mN m^−1]	dPIT/dx [2] [°C]	CMC ([1]; ref 34) [mmol/L]	further results
CCCCCCCCCCCCO[C@H]1O[C@H](CO)[C@@H](O[C@H]2O[C@H](CO)[C@@H](O)[C@H](O)[C@H]2O)[C@H](O)[C@H]1O [α-D-Maltoside C12]	0.12	35.9	–	–	–
CCCCCCCCCCCCO[C@@H]1O[C@H](CO)[C@@H](O[C@H]2O[C@H](CO)[C@@H](O)[C@H](O)[C@H]2O)[C@H](O)[C@H]1O [β-D-Maltoside C12, n-dodecyl-β-D-maltoside]	0.13	33.1	112.2	0.19	CMC ([1]; ref 45): 0.15 mmol/L; γCMC ([1]; ref 45): 35.3 mN m^−1; Γeq (equilibrated surface excess) ([1]; ref 60): 3.32 × 10^−6 mol m^−2; Diffusion coefficient of micelles [3]: 7 × 10^−11 m^2 s^−1
CCCCCCCCCCCCO[C@H]1O[C@H](CO)[C@@H](O)[C@H](O)[C@H]1O [α-D-Glucoside C12]	0.042	41.2	–	–	–
CCCCCCCCCCCCCCCCO[C@@H]1O[C@H](CO)[C@@H](O[C@H]2O[C@H](CO)[C@@H](O)[C@H](O)[C@H]2O)[C@H](O)[C@H]1O [β-D-Maltoside C16]	–	–	74.3	0.00145	–
CCCCCCCCCCCCO[C@@H]1O[C@H](CO)[C@@H](O)[C@H](O)[C@H]1O [β-D-Glucoside C12]	0.13	33.1	27.0	–	CMC ([1]; ref 44): 0.19 mmol/L; γCMC ([1]; ref 44): 39.4 mN m^−1
CCCCCCCCCO[C@@H]1O[C@H](CO)[C@@H](O[C@H]2O[C@H](CO)[C@@H](O)[C@H](O)[C@H]2O)[C@H](O)[C@H]1O [β-D-Maltoside C9]	–	–	–	6.50	–
CCCCCCCCO[C@@H]1O[C@H](CO)[C@@H](O)[C@H](O)[C@H]1O [β-D-Glucoside C8, n-octyl-β-D-glucoside]	–	–	77.8	–	CMC ([1]; ref 44): 25.0 mmol/L; γCMC ([1]; ref 44): 30.1 mN m^−1
CCCCCCCCCCCCCCO[C@@H]1O[C@H](CO)[C@@H](O[C@H]2O[C@H](CO)[C@@H](O)[C@H](O)[C@H]2O)[C@H](O)[C@H]1O [β-D-Maltoside C14]	–	–	80.7	0.0167	–
CCCCCCCCCCO[C@@H]1O[C@H](CO)[C@@H](O[C@H]2O[C@H](CO)[C@@H](O)[C@H](O)[C@H]2O)[C@H](O)[C@H]1O [β-D-Maltoside C10]	–	–	123.0	2.19	CMC ([1]; ref 45): 1.95 mmol/L; γCMC ([1]; ref 45): 36.7 mN m^−1
CCCCCCCCCCCCCC(=O)OC[C@H]1OC(O)[C@H](O)[C@H]1O (single isomer, unassigned) [5-O-Xylose monoester (α, β isomers) C14]	0.015	36.0	–	–	–
CCCCCCCCCCOCCOCCOCCOCCO [C10E4]	–	–	–	–	PIT (Phase Inversion Temperature) of the reference system [4]: 23.9 °C; PACN1 [5]: 8.2
CCCCCCCCCCO[C@@H]1O[C@H](CO)[C@@H](O)[C@H](O)[C@H]1O [β-D-Glucoside C10]	–	–	47.8	–	CMC ([1]; ref 44): 2.2 mmol/L; γCMC ([1]; ref 44): 27.7 mN m^−1
CCCCCCCCO[C@@H]1O[C@H](CO)[C@@H](O[C@H]2O[C@H](CO)[C@@H](O)[C@H](O)[C@H]2O)[C@H](O)[C@H]1O [β-D-Maltoside C8]	–	–	–	23.2	–
CCCCCCCCCCCCCCCC(=O)OC[C@H]1OC(O)[C@H](O)[C@H]1O (single isomer, unassigned) [5-O-Xylose monoester (α, β isomers) C16]	0.022	41.0	–	–	–
